PRMT1 FP inh: PRMT1 methyltransferase inhibitors, primary screen, biochemical, fluorescence polarization | Protein arginine N-methyltransferase 1 (Homo sapiens), Q99873 | recombinant PRMT1, activity-based probe fluorescence polarization | inhibition, % at 2.79 µM | actives 1.3% (n = 370,000) | AID 652257, 2013;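 active means inhibition above about 21% made by adding two undisclosed values, limit read from the data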
Target sequence (Q99873 whole entry, looked up): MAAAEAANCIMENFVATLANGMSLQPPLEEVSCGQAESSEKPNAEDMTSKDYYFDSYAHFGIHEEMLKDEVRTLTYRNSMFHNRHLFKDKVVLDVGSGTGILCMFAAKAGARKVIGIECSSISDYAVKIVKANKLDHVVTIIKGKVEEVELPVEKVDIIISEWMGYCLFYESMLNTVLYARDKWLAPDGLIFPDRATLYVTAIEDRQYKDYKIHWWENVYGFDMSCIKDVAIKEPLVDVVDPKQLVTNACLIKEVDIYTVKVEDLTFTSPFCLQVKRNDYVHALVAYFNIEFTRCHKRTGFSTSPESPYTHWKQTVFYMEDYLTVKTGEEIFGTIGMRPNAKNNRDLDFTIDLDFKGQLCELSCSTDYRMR
GSTO1 counter: inhibitors of recombinant GSTO1, primary screen, counter-screen for RBBP9 inhibitor project, biochemical, fluorescence polarization. Glutathione S-transferase omega-1 (Homo sapiens), P78417. activity-based probe fluorescence polarization. inhibition, % at 5.96 µM. actives 1.1% (n = 300,000);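 active means inhibition above the campaign mean inhibition plus 3 SD, cut at about 35% in these data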;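 further: 0% = GSTO1-1 with DMSO and 100% = wells lacking GSTO1-1 enzyme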
RBBP9 inh: human RBBP9 inhibitors, primary screen, biochemical, fluorescence polarization, FP-Rh probe, HTS | Serine hydrolase RBBP9 (Homo sapiens), O75884 | inhibition, % at 7.94 µM | actives 0.2% (n = 220,000) | recombinant RBBP9 | AID 1515, 2009;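 active means inhibition above the campaign mean of all tested compounds plus 3 SD, cut at about 14% in these data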;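 further: plate controls were DMSO wells with RBBP9 for no effect and wells lacking RBBP9 protein for full effect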
Target sequence (O75884 whole entry, looked up): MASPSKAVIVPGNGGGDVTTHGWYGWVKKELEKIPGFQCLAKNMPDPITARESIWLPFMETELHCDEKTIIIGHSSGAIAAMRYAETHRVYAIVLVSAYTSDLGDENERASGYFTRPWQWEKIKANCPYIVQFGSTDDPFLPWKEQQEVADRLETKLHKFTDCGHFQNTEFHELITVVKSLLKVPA
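System: RBBP9 protein / Quantity: 2.5 µM RBBP9 dispensing solution, before mixing / Also added: Serine-hydrolase probe FP-Rh, 375 nM pre-mixing / Dosing: 7.94 µM single dose, 0.794% DMSO / Timing: enzyme-compound preincubation 30 min, then probe labeling 45 min, 25 °C / Signal: FP readout at 525/598 nm / Controls: DMSO-treated enzyme wells and wells lacking RBBP9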
Fam108B inh: mouse Fam108B serine hydrolase inhibitors, primary screen, counter-screen for RBBP9 inhibitor project, biochemical, fluorescence polarization | recombinant Fam108B, FP-Rh probe fluorescence polarization | inhibition, % at 9.51 µM | actives 0.33% (n = 300,000) | AID 1947, 2009;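 active means inhibition above the screen mean inhibition plus 3 SD, computed separately per campaign, cut at about 18% in these data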;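 further: inhibitors lower polarization as less probe binds the enzyme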
PME-1 primary: PME-1 inhibitors via competitive probe labeling, primary screen, biochemical, fluorescence polarization, FP-Rh probe, HTS; Protein phosphatase methylesterase 1 (Homo sapiens), Q9Y570; recombinant PME-1; actives 0.53% (n = 320,000); inhibition, % at 5.9 µM;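 active means inhibition above the campaign mean of all compounds plus 3 SD, cut at about 26% in these data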;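 further: competitive labeling of PME-1 active site by serine hydrolase directed probe; 0% = PME-1 with DMSO and 100% = wells lacking PME-1 enzyme; inhibitors block probe labeling so polarization falls and inhibition rises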
PAD4 FP inh: human PAD4 inhibitors, primary screen, biochemical, fluorescence polarization, 1536-well format. Protein-arginine deiminase type-4 (Homo sapiens), Q9UM07. recombinant PAD4, RCA probe fluorescence polarization. inhibition, % at 6.36 µM. actives 0.41% (n = 330,000). AID 485272, 2010;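 active means percent inhibition above a cutoff equal to the mean of all tested compounds plus 3 SD, cut at about 15% in these data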;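 further: 0% = PAD4 with RCA probe and DMSO and 100% = probe without PAD4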
Starred values were filed as active, the others as inactive. This is a sample that favours compounds with a hit; in the whole collection about 2.3% have one here.

What do the screens show for `CCOC(=O)c1ccc(N2CSC3=C(C#N)C(c4cccs4)CC(=O)N3C2)cc1` (centres undefined)?
PRMT1 FP inh: 14.3; GSTO1 counter: 5.0; RBBP9 inh: -3.5; Fam108B inh: 5.8; PME-1 primary: -4.5; PAD4 FP inh: -11.9

How did CC1(C)C(/C=C/C=C/C=C/C=C2\N(CCCCS(=O)(=O)O)c3ccc4ccccc4c3C2(C)C)=[N+](CCCCS(=O)(=O)[O-])c2ccc3ccccc3c21 do in these assays?
GSTO1 counter: 41.2*; Fam108B inh: -4.0; PME-1 primary: -52.5; PAD4 FP inh: -35.0

How did Cc1ccc(/C=C2\SC(=S)N(CC3CCCO3)C2=O)o1 (centres undefined) do in these assays?
PRMT1 FP inh: 23.4*; GSTO1 counter: 19.4; RBBP9 inh: -4.3; Fam108B inh: 0.9; PME-1 primary: 3.0; PAD4 FP inh: -10.1

What do the screens show for `CCOC(=O)Cc1csc(NC(=O)c2sc3nc4ccc(C)cc4cc3c2N)n1`?
PRMT1 FP inh: -0.3; GSTO1 counter: 2.9; RBBP9 inh: -5.1; Fam108B inh: 9.2; PME-1 primary: 58.0*; PAD4 FP inh: -5.1

How did Cc1ccc(CNC(=O)c2ccc3c(=O)[nH]c4c(C(=O)NCC5CCCO5)sc(=S)n4c3c2)cc1 (centres undefined) do in these assays?
PRMT1 FP inh: 3.5; GSTO1 counter: 20.1; RBBP9 inh: 0.6; Fam108B inh: 16.6; PME-1 primary: 16.2; PAD4 FP inh: -2.9

What do the screens show for `COc1cccc(Nc2nc(N)c([N+](=O)[O-])c(N3CCOCC3)n2)c1`?
PRMT1 FP inh: -0.4; GSTO1 counter: -0.5; Fam108B inh: 2.9; PME-1 primary: -3.0; PAD4 FP inh: -0.6

How did COCCCn1cc(C(=O)c2cc(Br)ccc2O)cc(C#N)c1=O do in these assays?
PRMT1 FP inh: 0.0; GSTO1 counter: 10.5; RBBP9 inh: -7.8; Fam108B inh: -1.6; PME-1 primary: -1.5; PAD4 FP inh: -6.5

How did C=C1C(=O)c2sccc2C(c2ccc(OC)c(OC)c2)C1COC(C)=O (centres undefined) do in these assays?
PRMT1 FP inh: 24.1*

What do the screens show for `CCC1(C)NC(C(=O)O)Cc2c1[nH]c1ccccc21` (centres undefined)?
PRMT1 FP inh: 0.5; GSTO1 counter: -1.0; Fam108B inh: -0.8; PME-1 primary: 6.3; PAD4 FP inh: -2.5

Results for Cc1sc2ncn(CC(=O)NCc3ccco3)c(=O)c2c1-c1ccc(F)cc1 ?
PRMT1 FP inh: 23.7*; GSTO1 counter: 0.1; RBBP9 inh: -8.0; Fam108B inh: -3.7; PME-1 primary: 0.8; PAD4 FP inh: 0.2

Results for COc1ccc(C(=O)C(=NNc2ccccc2)c2ccc(OC)cc2)cc1 ?
PRMT1 FP inh: 2.6

Results for O=C1NC(=O)/C(=C/c2ccc(N3CCOCC3)o2)N1 ?
PRMT1 FP inh: 6.0; GSTO1 counter: 3.2; RBBP9 inh: -0.8; Fam108B inh: 0.7; PME-1 primary: -1.0; PAD4 FP inh: -1.8

How did Cc1ccsc1/C=N/n1c(-c2cc(-c3ccccc3)n[nH]2)n[nH]c1=S do in these assays?
PRMT1 FP inh: 10.8; GSTO1 counter: 14.9; RBBP9 inh: 2.9; Fam108B inh: 5.2; PME-1 primary: 35.4*; PAD4 FP inh: 4.5

Results for C/C(=N\N=C(/N)SC1CC(=O)N(c2ccccc2)C1=O)c1cccs1 (centres undefined) ?
PRMT1 FP inh: 0.1; GSTO1 counter: 8.7; RBBP9 inh: -5.1; Fam108B inh: 11.7; PME-1 primary: -2.1; PAD4 FP inh: 3.7

Results for Cc1ccc(NC2=C(Cl)C(=O)OC2OC(=O)c2ccccc2)c(C)c1 (centres undefined) ?
PRMT1 FP inh: 7.0; GSTO1 counter: -4.3; RBBP9 inh: -4.3; Fam108B inh: -2.0; PME-1 primary: -2.1; PAD4 FP inh: 0.9

What do the screens show for `CC(=O)c1c(C)[nH]c(C(=O)Nc2cccc(C#N)c2)c1C`?
PRMT1 FP inh: -5.6; GSTO1 counter: -0.1; Fam108B inh: -3.4; PME-1 primary: -5.4; PAD4 FP inh: -2.6

How did [O-][n+]1cccc2c(Br)cc(Br)c(O)c21 do in these assays?
PRMT1 FP inh: -0.1; GSTO1 counter: 46.3*; RBBP9 inh: -7.4; Fam108B inh: 10.3; PME-1 primary: 5.5; PAD4 FP inh: 0.6

How did C/C(=N\NC(=O)Cc1cc(=O)[nH][nH]1)c1ccc([N+](=O)[O-])cc1 do in these assays?
PRMT1 FP inh: 2.5

How did CCn1cc(C(=O)NCCCN2CCC(C)CC2)c(=O)c2cc(S(=O)(=O)N(C)C3CCCCC3)ccc21 do in these assays?
PRMT1 FP inh: 3.2; GSTO1 counter: 0.3; Fam108B inh: -3.3; PME-1 primary: 38.0*; PAD4 FP inh: -8.5

What do the screens show for `COc1ccc(N2CSC3=C(C#N)C(c4cccs4)CC(=O)N3C2)cc1` (centres undefined)?
PRMT1 FP inh: 3.0; GSTO1 counter: 9.9; RBBP9 inh: -5.4; Fam108B inh: 2.2; PME-1 primary: -0.6; PAD4 FP inh: -4.0

How did CC(=O)Oc1cc2oc(=O)cc(C)c2cc1OC(C)=O do in these assays?
PRMT1 FP inh: 21.2*; GSTO1 counter: 17.2; RBBP9 inh: -9.9; Fam108B inh: -1.6; PME-1 primary: 7.8; PAD4 FP inh: 2.6

Results for Cc1ccccc1Oc1ccc(-c2nc(N)nc(N)n2)cc1 ?
PRMT1 FP inh: 0.4; GSTO1 counter: -0.3; RBBP9 inh: -3.8; Fam108B inh: 0.6; PME-1 primary: -1.6; PAD4 FP inh: -1.2

What do the screens show for `COC(=O)c1ccc(NC(=O)CS(=O)(=O)c2ccccc2)cc1`?
PRMT1 FP inh: 5.6; GSTO1 counter: 8.9; Fam108B inh: 2.0; PME-1 primary: -1.6; PAD4 FP inh: 1.6

How did CC(C)(C)c1csc(NNC(=O)c2ccc(Br)cc2)n1 do in these assays?
PRMT1 FP inh: 23.3*; GSTO1 counter: -0.8; RBBP9 inh: -9.2; Fam108B inh: 0.0; PME-1 primary: -1.9; PAD4 FP inh: 2.8

Results for C=CCn1c(O)c(N=Nc2ccccc2O)c2ccccc21 ?
PRMT1 FP inh: 14.7; PME-1 primary: 33.6*; PAD4 FP inh: -3.2

What do the screens show for `CCOC(=O)c1sc(NC(=O)Nc2cccc(Cl)c2)cc1C`?
PRMT1 FP inh: 3.4; GSTO1 counter: -46.9; RBBP9 inh: -7.7; Fam108B inh: 24.9*; PME-1 primary: 13.2; PAD4 FP inh: -0.9

What do the screens show for `CCCn1c(SCC(=O)N2c3ccccc3CC2C)n[nH]c1=O` (centres undefined)?
PRMT1 FP inh: -3.0

High-throughput results as filed in PubChem.
